ChEMBL document CHEMBL1122046, “Quaternary heterocyclylamino beta-lactams: a generic alternative to the classical acylamino side chain” (1982)
≈ marks a conversion by molar mass, not a printed value.

How the values were obtained:
Format in all cases: functional
Enterobacter cloacae = test: Minimum inhibitory concentration against aerobic organism Enterobacter cloacae strain 2646
How it was run: (§1)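 Agar-dilution MIC in µg/mL against aerobic bacterial strains on tryptocase soy agar, with inoculum applied as spots. Most series used 10^5 cfu per spot, and a later series used 10^4 cfu per spot. In some tables, footnoted strains were instead tested on Mueller-Hinton or nutrient agar. β-Lactamase-producing strains are flagged.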

Proteus vulgaris = test: Minimum inhibitory concentration against aerobic organism Proteus vulgaris strain 2829; how it was run: as §1
Proteus mirabilis = test: Minimum inhibitory concentration against aerobic organism Proteus mirabilis strain 2830; how it was run: as §1
Pseudomonas aeruginosa = test: Minimum inhibitory concentration against aerobic organism Pseudomonas aeruginosa strain 2835; how it was run: as §1
Escherichia coli = test: MIC against aerobic organism Escherichia coli strain 2891; how it was run: as §1
Klebsiella aerogenes = test: Minimum inhibitory concentration against aerobic organism Enterobacter aerogenes strain 2906; how it was run: as §1
Streptococcus pyogenes = test: Minimum inhibitory concentration against aerobic organism Streptococcus pyogenes strain 3124; how it was run: as §1
Morganella morganii = test: Minimum inhibitory concentration against aerobic organism Morganella morganii strain 2833; how it was run: as §1
[1] = Minimum inhibitory concentration against aerobic organism Salmonella schottmuelleri strain 2837; how it was run: as §1
Staphylococcus aureus = test: Minimum inhibitory concentration against aerobic organism Staphylococcus aureus strain 2868; how it was run: as §1
Serratia marcescens = test: Minimum inhibitory concentration against aerobic organism Serratia marcescens strain 2852; how it was run: as §1
Enterococcus faecalis = test: Minimum inhibitory concentration against aerobic organism Streptococcus faecalis strain 2864; how it was run: as §1
Shigella = test: Minimum inhibitory concentration against aerobic organism Shigella species strain 2880; how it was run: as §1
Klebsiella pneumoniae = test: Minimum inhibitory concentration against aerobic organism Klebsiella pneumoniae strain 2882; how it was run: as §1
[2] = Enterobacter cloacae, read-out: MIC
[3] = Proteus vulgaris, read-out: MIC
[4] = Proteus mirabilis, read-out: MIC
[5] = Escherichia coli, read-out: MIC
[6] = Klebsiella aerogenes, read-out: MIC
[7] = Streptococcus pyogenes, read-out: MIC
[8] = Morganella morganii, read-out: MIC
[9] = Staphylococcus aureus, read-out: MIC
[10] = Serratia marcescens, read-out: MIC
[11] = Klebsiella pneumoniae, read-out: MIC

Compound	MIC (Enterobacter cloacae; [2])	MIC (Proteus vulgaris; [3])	MIC (Proteus mirabilis; [4])	MIC (Pseudomonas aeruginosa)	MIC (Escherichia coli; [5])	MIC (Klebsiella aerogenes; [6])	MIC (Streptococcus pyogenes; [7])	MIC (Morganella morganii; [8])	MIC ([1]; Salmonella, read-out: MIC)	MIC (Staphylococcus aureus; [9])	MIC (Serratia marcescens; [10])	MIC (Enterococcus faecalis)	MIC (Shigella; Shigella, read-out: MIC)	MIC (Klebsiella pneumoniae; [11])	also measured
COC(=O)c1c[n+](C)ccc1N[C@@H]1C(=O)N2C(C(=O)[O-])=C(CSc3nnnn3C)CS[C@H]12	> 128 µg/mL	> 128 µg/mL	> 128 µg/mL	> 128 µg/mL	> 128 µg/mL	> 128 µg/mL	32 µg/mL (≈ 67 µM)	> 128 µg/mL	128 µg/mL (≈ 268 µM)	> 128 µg/mL	> 128 µg/mL	> 128 µg/mL	> 128 µg/mL	> 128 µg/mL	–
Cn1nnnc1SCC1=C(C(=O)[O-])N2C(=O)[C@@H](Nc3cc[n+](COCc4ccccc4)cc3)[C@H]2SC1	16 µg/mL (≈ 30.4 µM)	128 µg/mL (≈ 244 µM)	> 128 µg/mL	> 128 µg/mL	1 µg/mL (≈ 1.9 µM)	128 µg/mL (≈ 244 µM)	–	> 128 µg/mL	1 µg/mL (≈ 1.9 µM)	16 µg/mL (≈ 30.4 µM)	> 128 µg/mL	> 128 µg/mL	1 µg/mL (≈ 1.9 µM)	2 µg/mL (≈ 3.81 µM)	–
Cn1nnnc1SCC1=C(C(=O)[O-])N2C(=O)[C@@H](Nc3cc[n+](CC(=O)[O-])cc3)[C@H]2SC1.[Na+]	64 µg/mL	1 µg/mL	64 µg/mL	> 128 µg/mL	4 µg/mL	32 µg/mL	2 µg/mL	> 128 µg/mL	4 µg/mL	32 µg/mL	> 128 µg/mL	> 128 µg/mL	2 µg/mL	8 µg/mL	–
CC[n+]1ccc(N[C@@H]2C(=O)N3C(C(=O)[O-])=C(CSc4nnnn4C)CS[C@H]23)cc1	2 µg/mL (≈ 4.61 µM)	< 0.06 µg/mL	2 µg/mL (≈ 4.61 µM)	> 128 µg/mL	< 0.5 µg/mL	0.5 µg/mL (≈ 1.15 µM)	1 µg/mL (≈ 2.31 µM)	0.5 µg/mL (≈ 1.15 µM)	4 µg/mL (≈ 9.23 µM)	64 µg/mL (≈ 148 µM)	> 128 µg/mL	> 128 µg/mL	< 0.5 µg/mL	1 µg/mL (≈ 2.31 µM)	–
COc1ccc(C[n+]2ccc(N[C@@H]3C(=O)N4C(C(=O)[O-])=C(CSc5nnnn5C)CS[C@H]34)cc2)cc1	8 µg/mL (≈ 15.2 µM)	< 0.06 µg/mL	16 µg/mL (≈ 30.4 µM)	> 64 µg/mL	0.25 µg/mL (≈ 0.476 µM)	4 µg/mL (≈ 7.61 µM)	< 0.06 µg/mL	16 µg/mL (≈ 30.4 µM)	0.125 µg/mL (≈ 0.238 µM)	8 µg/mL (≈ 15.2 µM)	64 µg/mL (≈ 122 µM)	> 64 µg/mL	0.5 µg/mL (≈ 0.951 µM)	0.5 µg/mL (≈ 0.951 µM)	–
C[n+]1ccccc1NC(C(=O)NC1C(=O)N2C1SC(C)(C)[C@@H]2C(=O)[O-])c1ccccc1 (stereo partly specified)	> 100 µg/mL	–	–	–	> 100 µg/mL	–	< 0.39 µg/mL	–	12.5 µg/mL (≈ 28.4 µM)	3.12 µg/mL (≈ 7.08 µM)	–	12.5 µg/mL (≈ 28.4 µM)	25 µg/mL (≈ 56.8 µM)	> 100 µg/mL	–
O=C([O-])C1=CCS[C@@H]2[C@H](Nc3cc[n+](Cc4ccccc4)cc3)C(=O)N12	8 µg/mL (≈ 21.8 µM)	0.125 µg/mL (≈ 0.34 µM)	> 128 µg/mL	128 µg/mL (≈ 348 µM)	1 µg/mL (≈ 2.72 µM)	64 µg/mL (≈ 174 µM)	–	> 128 µg/mL	< 0.06 µg/mL	16 µg/mL (≈ 43.5 µM)	> 128 µg/mL	128 µg/mL (≈ 348 µM)	< 0.06 µg/mL	< 0.06 µg/mL	–
Cn1nnnc1SCC1=C(C(=O)[O-])N2C(=O)[C@@H](Nc3cc[n+](C)cc3)[C@H]2SC1 (stereo in doubt; 15a)	–	–	–	–	–	–	–	–	–	–	–	–	–	–	MIC (Enterobacter cloacae): 1 µg/mL (≈ 2.38 µM); MIC (Proteus vulgaris): 0.25 µg/mL (≈ 0.596 µM); MIC (Proteus mirabilis): 8 µg/mL (≈ 19.1 µM); MIC (Escherichia coli): 0.5 µg/mL (≈ 1.19 µM); MIC (Klebsiella aerogenes): 0.5 µg/mL (≈ 1.19 µM); MIC (Streptococcus pyogenes): 2 µg/mL (≈ 4.77 µM); MIC (Morganella morganii): 4 µg/mL (≈ 9.54 µM); MIC [1]: 8 µg/mL (≈ 19.1 µM); MIC (Staphylococcus aureus): 64 µg/mL (≈ 153 µM); MIC (Serratia marcescens): 1 µg/mL (≈ 2.38 µM); MIC (Shigella): 1 µg/mL (≈ 2.38 µM); MIC (Klebsiella pneumoniae): 8 µg/mL (≈ 19.1 µM)
CC1(C)SC2C(Nc3cc[n+](COCC(Cl)(Cl)Cl)cc3)C(=O)N2[C@H]1C(=O)[O-] (stereo partly specified)	0.5 µg/mL (≈ 1.1 µM)	–	–	–	0.5 µg/mL (≈ 1.1 µM)	–	–	–	< 0.06 µg/mL	> 128 µg/mL	–	128 µg/mL (≈ 281 µM)	< 0.06 µg/mL	0.5 µg/mL (≈ 1.1 µM)	–
C[n+]1ccc(NC(C(=O)NC2C(=O)N3C2SC(C)(C)[C@@H]3C(=O)[O-])c2ccccc2)cc1 (stereo partly specified)	> 100 µg/mL	–	–	–	> 100 µg/mL	–	< 0.39 µg/mL	–	6.25 µg/mL (≈ 14.2 µM)	3.12 µg/mL (≈ 7.08 µM)	–	12.5 µg/mL (≈ 28.4 µM)	25 µg/mL (≈ 56.8 µM)	> 100 µg/mL	–
CC(=O)OCC1=C(C(=O)[O-])N2C(=O)[C@@H](Nc3cc[n+](COCC(Cl)(Cl)Cl)cc3)[C@H]2SC1	0.125 µg/mL (≈ 0.245 µM)	32 µg/mL (≈ 62.6 µM)	> 128 µg/mL	> 128 µg/mL	< 0.06 µg/mL	32 µg/mL (≈ 62.6 µM)	–	> 128 µg/mL	< 0.06 µg/mL	8 µg/mL (≈ 15.7 µM)	> 128 µg/mL	128 µg/mL (≈ 251 µM)	< 0.06 µg/mL	< 0.06 µg/mL	–
CC(=O)OCC1=C(C(=O)[O-])N2C(=O)[C@@H](Nc3cc[n+](Cc4ccccc4)cc3)[C@H]2SC1	4 µg/mL (≈ 9.1 µM)	0.125 µg/mL (≈ 0.284 µM)	> 128 µg/mL	> 128 µg/mL	0.5 µg/mL (≈ 1.14 µM)	16 µg/mL (≈ 36.4 µM)	–	> 128 µg/mL	< 0.06 µg/mL	4 µg/mL (≈ 9.1 µM)	> 128 µg/mL	128 µg/mL (≈ 291 µM)	< 0.06 µg/mL	< 0.06 µg/mL	–
CC1(C)SC2C(Nc3cc[n+](Cc4ccccc4)cc3)C(=O)N2[C@H]1C(=O)[O-] (stereo partly specified)	4 µg/mL (≈ 10.4 µM)	–	–	–	4 µg/mL (≈ 10.4 µM)	–	0.25 µg/mL (≈ 0.652 µM)	–	0.125 µg/mL (≈ 0.326 µM)	64 µg/mL (≈ 167 µM)	–	128 µg/mL (≈ 334 µM)	0.25 µg/mL (≈ 0.652 µM)	16 µg/mL (≈ 41.7 µM)	–
